Activity calls are given as the source filed them. No cut-off for these calls is given here.
Key:
Mus musculus [1] = assay: Effect on motor coordination in CD1 albino mouse assessed as number of falls form rotarod at 3 mg/kg, po administered 60 mins before test measured for 30 seconds after 30 mins of drug infusion by rotarod test; format: functional
Procedure, shortened: (§1)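 Rota-rod in male CD-1 mice with a pretest. Test substance given po in 1% CMC; falls from the rotating rod counted over 30 s, assessed 30 min after treatment.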

Mus musculus [2] = assay: Effect on motor coordination in CD1 albino mouse assessed as number of falls form rotarod at 10 mg/kg, po […] measured for 30 seconds after 30 mins of dosing by rotarod test; format: functional; procedure, shortened: as §1
Mus musculus [3] = assay: Anticonvulsant activity against pentylenetetrazole-induced shock in CD1 albino mouse assessed as shock latency at 3 mg/kg, po preincubated for 30 mins before pentylenetetrazole challenge measured for 30 mins (RVb=253.1 +/- 13 seconds); format: functional
Mus musculus [4] = assay: Anticonvulsant activity against pentylenetetrazole-induced shock in CD1 albino mouse assessed as shock latency at 10 mg/kg, po preincubated for 30 mins before pentylenetetrazole challenge measured for 30 mins (RVb=253.1 +/- 13 seconds); format: functional
Mus musculus [5] = assay: Anticonvulsant activity against pentylenetetrazole-induced convulsions in CD1 albino mouse assessed as convulsion latency at 3 mg/kg, po preincubated for 30 mins before pentylenetetrazole challenge measured for 30 mins (RVb=599 +/- 37.6 seconds); format: functional
Mus musculus [6] = assay: Anticonvulsant activity against pentylenetetrazole-induced convulsions in CD1 albino mouse assessed as convulsion latency at 10 mg/kg, po preincubated for 30 mins before pentylenetetrazole challenge measured for 30 mins (RVb=599 +/- 37.6 seconds); format: functional
Mus musculus [7] = assay: Effect on spontaneous motility in CD1 albino mouse assessed as number of movement on plane board at 3 mg/kg, po after 30 mins by hole-board test; format: functional
Procedure, shortened: (§2)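 Hole-board test in male CD-1 mice: animals placed singly on the board and allowed to explore panel and holes. Test run 30 min after po dosing in 1% CMC (10 mL/kg). Hole entries (curiosity) and plane movements (spontaneous motility) counted; 10 mice per group, compared with CMC controls.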

Mus musculus [8] = assay: Effect on spontaneous motility in CD1 albino mouse assessed as number of movement on plane board at 10 mg/kg, po after 30 mins by hole-board test; format: functional; procedure, shortened: as §2
Mus musculus [9] = assay: Effect on explorative capacity in CD1 albino mouse assessed as curiosity-related number of head plugging activity on hole at 3 mg/kg, po after 30 mins by hole-board test; format: functional; procedure, shortened: as §2
Mus musculus [10] = assay: Effect on explorative capacity in CD1 albino mouse assessed as curiosity-related number of head plugging activity on hole at 10 mg/kg, po after 30 mins by hole-board test; format: functional; procedure, shortened: as §2
Mus musculus [11] = assay: Anxiogenic activity in CD1 albino mouse at 1 mg/kg, po after 30 mins by light/dark box test; format: functional, organism-based; parameters: dose 1 mg/kg
Procedure, shortened: (§3)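 Male CD-1 mice (22-24 g) given test substance po in 1% CMC (10 mL/kg), tested 30 min later in a light/dark box. Transfers between compartments and time spent in the illuminated side were measured. Values are mean ± SEM of 15-20 mice; compared with controls.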

Mus musculus [12] = assay: Anxiogenic activity in CD1 albino mouse at 3 mg/kg, po after 30 mins by light/dark box test; format: functional, organism-based; parameters: dose 3 mg/kg; procedure, shortened: as §3
Mus musculus [13] = assay: Anxiogenic activity in CD1 albino mouse at 10 mg/kg, po after 30 mins by light/dark box test; format: functional, organism-based; parameters: dose 10 mg/kg; procedure, shortened: as §3
Mus musculus [14] = assay: Anxiogenic activity in CD1 albino mouse at 30 mg/kg, po after 30 mins by light/dark box test; format: functional, organism-based; parameters: dose 30 mg/kg; procedure, shortened: as §3
Mus musculus [15] = assay: Effect on learning and memory process in CD1 albino mouse assessed as improvement in retention latency at 1 mg/kg, po after 24 hrs by passive avoidance test; format: functional, organism-based; parameters: dose 1 mg/kg
Procedure, shortened: (§4)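 Step-through passive avoidance in a two-compartment box (lit and dark compartments joined by a guillotine door). Male CD-1 mice dosed po (1% CMC) 30 min before training; retention tested 24 h later. Training and retention latencies recorded; mean ± SEM of 15-20 mice versus controls.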

Mus musculus [16] = assay: Effect on learning and memory process in CD1 albino mouse assessed as improvement in retention latency at 3 mg/kg, po after 24 hrs by passive avoidance test; format: functional, organism-based; parameters: dose 3 mg/kg; procedure, shortened: as §4
Mus musculus [17] = assay: Effect on ethanol-induced sleeping time in CD1 albino mouse assessed as increase in duration of loss of righting reflex at 10 mg/kg, po preincubated 30 mins before ethanol challenge; format: functional, organism-based; parameters: dose 10 mg/kg
Mus musculus [18] = assay: Effect on ethanol-induced sleeping time in CD1 albino mouse assessed as increase in duration of loss of righting reflex at 3 mg/kg, po preincubated 30 mins before ethanol challenge; format: functional, organism-based; parameters: dose 3 mg/kg
Bos taurus = organism: Bos taurus; assay: Displacement of [3H]flumazenil from GABAA/Benzodiazepine receptor in bovine brain at 10 uM
Procedure, shortened: (§5)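 Bovine brain membranes; displacement of specific [3H]flumazenil (Ro15-1788) binding. Percent inhibition measured at 10 μM; Ki determined only when inhibition at that concentration exceeded 80%. Ki given as mean ± SEM of five determinations.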

[19] = Displacement of [3H]flumazenil from GABAA/Benzodiazepine receptor in bovine brain; parameters: species or system Bos taurus; procedure, shortened: as §5
Mus musculus [20] = assay: Anxiogenic activity in CD1 albino mouse at 3 mg/kg, po after 30 mins by light/dark box test in presence of flumazenil; format: functional, organism-based; parameters: dose 3 mg/kg
Procedure, shortened: (§6)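 Light/dark box in male CD-1 mice. Test substance given po in 1% CMC 30 min before the test, with flumazenil 100 mg/kg ip (saline) co-treatment. Transfers between compartments and time in the lit side recorded. Mean ± SEM of 15-20 mice.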

Mus musculus [21] = assay: Effect on learning and memory process in CD1 albino mouse assessed as improvement in retention latency at 100 mg/kg, ip after 24 hrs by passive avoidance test; format: functional, organism-based; parameters: dose 100 mg/kg
Procedure, shortened: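 Male CD-1 mice treated ip 30 min before training in a step-through passive avoidance box, a lighted compartment joined to a dark one by a guillotine door. Training latency recorded, then retention latency 24 h later. Mean of 15-20 mice per group.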

Mus musculus [22] = assay: Effect on motor coordination in CD1 albino mouse assessed as number of falls form rotarod at 30 mg/kg, po […] measured for 30 seconds after 30 mins of drug infusion by rotarod test; format: functional; procedure, shortened: as §1
Mus musculus [23] = assay: Anticonvulsant activity against pentylenetetrazole-induced shock in CD1 albino mouse assessed as shock latency at 30 mg/kg, po preincubated for 30 mins before pentylenetetrazole challenge measured for 30 mins (RVb=253.1 +/- 13 seconds); format: functional
Mus musculus [24] = assay: Anticonvulsant activity against pentylenetetrazole-induced convulsions in CD1 albino mouse assessed as convulsion latency at 30 mg/kg, po preincubated for 30 mins before pentylenetetrazole challenge measured for 30 mins (RVb=599 +/- 37.6 seconds); format: functional
Mus musculus [25] = assay: Effect on spontaneous motility in CD1 albino mouse assessed as number of movement on plane board at 30 mg/kg, po after 30 mins by hole-board test; format: functional; procedure, shortened: as §2
Mus musculus [26] = assay: Effect on explorative capacity in CD1 albino mouse assessed as curiosity-related number of head plugging activity on hole at 30 mg/kg, po after 30 mins by hole-board test; format: functional; procedure, shortened: as §2
Mus musculus [27] = assay: Anxiolytic activity in CD1 albino mouse at 3 mg/kg, po after 30 mins by light/dark box test; format: functional, organism-based; parameters: dose 3 mg/kg; procedure, shortened: as §3
Mus musculus [28] = assay: Anxiolytic activity in CD1 albino mouse at 10 mg/kg, po after 30 mins by light/dark box test; format: functional, organism-based; parameters: dose 10 mg/kg; procedure, shortened: as §3
Mus musculus [29] = assay: Anxiolytic activity in CD1 albino mouse at 30 mg/kg, po after 30 mins by light/dark box test; format: functional, organism-based; parameters: dose 30 mg/kg; procedure, shortened: as §3
Mus musculus [30] = assay: Anxiolytic activity in CD1 albino mouse at 10 mg/kg, po after 30 mins by light/dark box test in presence of flumazenil; format: functional, organism-based; parameters: dose 10 mg/kg; procedure, shortened: as §6
Mus musculus [31] = assay: Anxiolytic activity in CD1 albino mouse at 30 mg/kg, po after 30 mins by light/dark box test in presence of flumazenil; format: functional, organism-based; parameters: dose 30 mg/kg; procedure, shortened: as §6
Mus musculus [32] = assay: Effect on learning and memory process in CD1 albino mouse assessed as improvement in retention latency at 10 mg/kg, po after 24 hrs by passive avoidance test; format: functional, organism-based; parameters: dose 10 mg/kg; procedure, shortened: as §4
Mus musculus [33] = assay: Effect on learning and memory process in CD1 albino mouse assessed as improvement in retention latency at 30 mg/kg, po after 24 hrs by passive avoidance test; format: functional, organism-based; parameters: dose 30 mg/kg; procedure, shortened: as §4
Mus musculus [34] = assay: Effect on ethanol-induced sleeping time in CD1 albino mouse assessed as reduction in duration of loss of righting reflex at 30 mg/kg, po preincubated 30 mins before ethanol challenge; format: functional, organism-based; parameters: dose 30 mg/kg

Row | Structure (SMILES) | Activity (Mus musculus [1]) | Activity (Mus musculus [2]) | Activity (Mus musculus [3]) [s] | Activity (Mus musculus [4]) [s] | Activity (Mus musculus [5]) [s] | Activity (Mus musculus [6]) [s] | Activity (Mus musculus [7]) | Activity (Mus musculus [8]) | Activity (Mus musculus [9]) | Activity (Mus musculus [10]) | Activity (Mus musculus [17]) | Activity (Mus musculus [18]) | Activity (Bos taurus) [%] | Ki [19] [nM] | further results
1 | [O-][n+]1nc2c(I)cnn2c2cc(Oc3ccccc3)ccc21 | 0.9 | 0.6 | 264.7 | 243.6 | 516.1 | 345.5 | 73.2 | 63.8 | 38 | 39.8 | Active | Active | > 80 | 8.6 | Activity (Mus musculus [11]): Active; Activity (Mus musculus [12]): Active; Activity (Mus musculus [13]): Active; Activity (Mus musculus [14]): Active; Activity (Mus musculus [15]): Active; Activity (Mus musculus [16]): Active; Activity (Mus musculus [20]): inactive
2 | CCOC(=O)c1ncn2c1CN(C)C(=O)c1cc(F)ccc1-2 | – | – | – | – | – | – | – | – | – | – | – | – | – | – | Activity (Mus musculus [21]): Active
3 | [O-][n+]1nc2c(I)cnn2c2cc(OCc3ccccc3)ccc21 | 1.5 | 2.2 | 375 | 266.1 | 380.2 | 360.8 | 54.3 | 66.9 | 29 | 22.7 | inactive | inactive | > 80 | 1.1 | Activity (Mus musculus [22]): 1.7; Activity (Mus musculus [23]): 354 s; Activity (Mus musculus [24]): 479.7 s; Activity (Mus musculus [25]): 54.5; Activity (Mus musculus [26]): 28.7; Activity (Mus musculus [27]): Active; Activity (Mus musculus [28]): Active; Activity (Mus musculus [29]): Active; Activity (Mus musculus [30]): inactive; Activity (Mus musculus [31]): inactive; Activity (Mus musculus [32]): Active; Activity (Mus musculus [33]): Active; Activity (Mus musculus [34]): Active

From ChEMBL document CHEMBL1158477, “Synthesis, in vivo evaluation, and molecular modeling studies of new pyrazolo[5,1-c][1,2,4]benzotriazine 5-oxide derivatives. Identification of a bifunctional hydrogen bond area related to the inverse agonism” (J Med Chem, 2009)
